Measurements taken from ChEMBL document CHEMBL4732030, “Aloe-emodin derived azoles as a new structural type of potential antibacterial agents: design, synthesis, and evaluation of the action on membrane, DNA, and MRSA DNA isomerase” (RSC Med Chem, 2021).
Values after ≈ are worked out from the molar mass of the structure shown. Active and inactive are the calls of the source. The calls are words filed in the database; no cut-off is given here.

Columns and labels:
Staphylococcus aureus [1] = experiment: Antibacterial activity against methicillin resistant Staphylococcus aureus assessed as inhibition of bacterial growth after 24 hrs by microbroth dilution method; format: functional
Outline: (§1)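 Inoculum adjusted in sterile saline to 1×10^5 CFU. Compounds dissolved in DMSO as stock, then diluted in Mueller-Hinton broth as a two-fold series from 512 to 0.5 µg/mL (11 levels). Inoculated dilutions incubated at 37 °C for 24 h, and the MIC recorded.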

Enterococcus faecalis = experiment: Antibacterial activity against Enterococcus faecalis assessed as inhibition of bacterial growth after 24 hrs by microbroth dilution method; format: functional
Outline: (§2)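 Bacterial inoculum set to 1×10^5 CFU with sterile saline. Test agents and reference drugs, from DMSO stocks, diluted in Mueller-Hinton broth to 512, 256, 128, 64, 32, 16, 8, 4, 2, 1 and 0.5 µg/mL. Inoculated dilutions incubated 37 °C for 24 h.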

Staphylococcus aureus [2] = experiment: Antibacterial activity against Staphylococcus aureus assessed as inhibition of bacterial growth after 24 hrs by microbroth dilution method; format: functional; outline: as §2
Staphylococcus aureus [3] = experiment: Antibacterial activity against Staphylococcus aureus ATCC 25923 assessed as inhibition of bacterial growth after 24 hrs by microbroth dilution method; format: functional; outline: as §2
Staphylococcus aureus [4] = experiment: Antibacterial activity against Staphylococcus aureus ATCC 29213 assessed as inhibition of bacterial growth after 24 hrs by microbroth dilution method; format: functional; outline: as §1
Klebsiella pneumoniae = experiment: Antibacterial activity against Klebsiella pneumoniae assessed as inhibition of bacterial growth after 24 hrs by microbroth dilution method; format: functional; outline: as §2
Escherichia coli [5] = experiment: Antibacterial activity against Escherichia coli assessed as inhibition of bacterial growth after 24 hrs by microbroth dilution method; format: functional; outline: as §2
Escherichia coli [6] = experiment: Antibacterial activity against Escherichia coli ATCC 25922 assessed as inhibition of bacterial growth after 24 hrs by microbroth dilution method; format: functional; outline: as §2
Pseudomonas aeruginosa [7] = experiment: Antibacterial activity against Pseudomonas aeruginosa assessed as inhibition of bacterial growth after 24 hrs by microbroth dilution method; format: functional; outline: as §2
Pseudomonas aeruginosa [8] = experiment: Antibacterial activity against Pseudomonas aeruginosa ATCC 27853 assessed as inhibition of bacterial growth after 24 hrs by microbroth dilution method; format: functional; outline: as §2
Acinetobacter baumannii = experiment: Antibacterial activity against Acinetobacter baumannii assessed as inhibition of bacterial growth after 24 hrs by microbroth dilution method; format: functional; outline: as §2
[9] = Cytotoxicity against human LO2 cells assessed as cell viability at 12.5 uM after 72 hrs by CCK8 assay; format: cell-based, L02; details: read-out: Activity
Outline: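 Normal human liver LO2 cells seeded at 3000/well and cultured 24 h. Compound added at 100 to 6.25 µM in PBS containing 1% DMSO, then incubated 72 h. CCK8 added for 2 h at 37 °C and absorbance read at 450 nm.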

[10] = Cytotoxicity against human HepG2 cells assessed as cell viability at 12 uM after 72 hrs by CCK8 assay; format: cell-based; details: read-out: Activity
Staphylococcus aureus [11] = experiment: Induction of ROS generation in methicillin-resistant Staphylococcus aureus after 6 hrs by DCFH-DA dye based fluorometric analysis; format: functional, organism-based
Outline: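 MRSA cells at 10^6 CFU/mL were exposed to increasing concentrations of compound for 6 h at 37 °C, then washed with PBS. They were loaded with 10 μM DCFH-DA for 30 min in the dark at 37 °C. DCF fluorescence was read at ex 485/em 528 nm and expressed as fold increase over untreated control cells.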

Cell membrane [12] = experiment: Disruption of membrane integrity in methicillin-reisitant Staphylococcus aureus assessed as increase in fluorescence intensity at 12 times MIC measured within 50 mins by PI-staining based fluorescence analysis
Outline: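 Overnight MRSA culture pelleted, washed and resuspended in 5 mM glucose/5 mM HEPES pH 7.4 (1:1). Compound at 12× MIC added to 2 mL suspension containing 10 µM propidium iodide. Fluorescence followed at ex 535/em 617 nm. Water-treated suspension served as control.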

Cell membrane [13] = experiment: Disruption of membrane integrity in methicillin-reisitant Staphylococcus aureus assessed as increase in red fluorescence at 12 times MIC by PI-staining based fluorescence microscopy analysis
Outline: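 Overnight MRSA cultures treated at 12× MIC, with 0.1% Triton X-100 as positive control and untreated cells as negative control. Cells washed once in 1× PBS and stained with 4.5 mM propidium iodide for 15 min at 37 °C. Imaged by fluorescence microscopy, 10× objective, green-light excitation.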

Calf thymus DNA [14] = experiment: Binding affinity to calf thymus DNA assessed as DNA intercalation by neutral red dye based UV-visible spectroscopic method; format: nucleic-acid assay; details: Bos taurus
Outline: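 Neutral red stock prepared in doubly distilled water and kept cool and dark. DNA stock concentration was set by A260 (ε260 = 6600 L·mol−1·cm−1, per phosphate), with A260/A280 >1.8. All solutions were in Tris-HCl pH 7.4. UV spectra were taken at room temperature in 1.0 cm quartz cells.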

Calf thymus DNA [15] = experiment: Binding affinity to calf thymus DNA assessed as DNA intercalation by measuring hypochromic shift by UV-visible absorption spectrophotometric method; format: nucleic-acid assay; details: Bos taurus
Outline: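 DNA held fixed while compound concentration was raised stepwise, in Tris-HCl buffer pH 7.4. UV-vis spectra recorded at room temperature in 1.0 cm quartz cells, monitoring the 260 nm DNA band. Binding constant came from a linear fit of A0/(A−A0) against 1/[compound]. DNA stock concentration was set by A260 (ε260 = 6600 L·mol−1·cm−1, per phosphate), with A260/A280 >1.8.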

Staphylococcus aureus [16] = experiment: Potency index, ratio of norfloxacin MIC to compound MIC for antibacterial activity against methicillin resistant staphylococcus aureus incubated for 24 hrs by microbroth dilution method; format: functional

Row | SMILES | MIC (Staphylococcus aureus [1]) | MIC (Enterococcus faecalis) | MIC (Staphylococcus aureus [2]) | MIC (Staphylococcus aureus [3]) | MIC (Staphylococcus aureus [4]) | MIC (Klebsiella pneumoniae) | MIC (Escherichia coli [5]) | MIC (Escherichia coli [6]) | MIC (Pseudomonas aeruginosa [7]) | MIC (Pseudomonas aeruginosa [8]) | MIC (Acinetobacter baumannii) | viability at 72 h, 12.5 µM [9] | viability at 72 h, 12 µM [10] | Activity (Staphylococcus aureus [11]) | Activity (Cell membrane [12]) | Activity (Cell membrane [13]) | Activity (Calf thymus DNA [14]) | Activity (Calf thymus DNA [15]) | Ratio (Staphylococcus aureus [16])
1 | O=C1c2cccc(O)c2C(=O)c2c(O)cc(Cn3cnnn3)cc21 | 2 µg/mL (≈ 6.21 µM) | 4 µg/mL (≈ 12.4 µM) | 16 µg/mL (≈ 49.6 µM) | 64 µg/mL (≈ 199 µM) | 1 µg/mL (≈ 3.1 µM) | 32 µg/mL (≈ 99.3 µM) | 128 µg/mL (≈ 397 µM) | 64 µg/mL (≈ 199 µM) | 64 µg/mL (≈ 199 µM) | 16 µg/mL (≈ 49.6 µM) | 16 µg/mL (≈ 49.6 µM) | > 60% | > 50% | inactive | Active | Active | Active | Active | 4
2 | O=C1c2cccc(O)c2C(=O)c2c(O)cc(Cn3cncn3)cc21 | 32 µg/mL (≈ 99.6 µM) | 128 µg/mL (≈ 398 µM) | 8 µg/mL (≈ 24.9 µM) | 16 µg/mL (≈ 49.8 µM) | 32 µg/mL (≈ 99.6 µM) | 64 µg/mL (≈ 199 µM) | 64 µg/mL (≈ 199 µM) | 64 µg/mL (≈ 199 µM) | 32 µg/mL (≈ 99.6 µM) | 32 µg/mL (≈ 99.6 µM) | 32 µg/mL (≈ 99.6 µM) |  |  |  |  |  |  |  | 
3 | Cc1nnnn1Cc1cc(O)c2c(c1)C(=O)c1cccc(O)c1C2=O | 32 µg/mL (≈ 95.2 µM) | 16 µg/mL (≈ 47.6 µM) | 16 µg/mL (≈ 47.6 µM) | 64 µg/mL (≈ 190 µM) | 64 µg/mL (≈ 190 µM) | 64 µg/mL (≈ 190 µM) | 64 µg/mL (≈ 190 µM) | 64 µg/mL (≈ 190 µM) | 128 µg/mL (≈ 381 µM) | 32 µg/mL (≈ 95.2 µM) | 32 µg/mL (≈ 95.2 µM) |  |  |  |  |  |  |  | 
4 | O=C1c2cccc(O)c2C(=O)c2c(O)cc(CSc3nc4ccccc4[nH]3)cc21 | 32 µg/mL (≈ 79.5 µM) | 32 µg/mL (≈ 79.5 µM) | 4 µg/mL (≈ 9.94 µM) | 128 µg/mL (≈ 318 µM) | 16 µg/mL (≈ 39.8 µM) | 64 µg/mL (≈ 159 µM) | 64 µg/mL (≈ 159 µM) | 128 µg/mL (≈ 318 µM) | 128 µg/mL (≈ 318 µM) | 64 µg/mL (≈ 159 µM) | 16 µg/mL (≈ 39.8 µM) |  |  |  |  |  |  |  | 
